Active and inactive are the calls of the source. No cut-off for these calls is given here.
Key:
Rattus norvegicus [1] = assay: Antidiabetic activity in Zucker diabetic fatty rat assessed as reduction in blood HbA1c level at 0.05 to 10 mg/kg, po bid for 2 weeks measured on day 14 relative to vehicle-treated control; type: functional; parameters: scale not given: the % may be the effect or the level left; settings: dose mg/kg 0.05-10
Outline: (§1)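 Male ZDF rats, 8 weeks old, dosed orally twice daily for 14 days in two separate studies. Day-14 tail-vein blood sampled for HbA1c and for plasma glucose (nonfasted), insulin and total GLP-1. Compared with vehicle-treated animals, significance at p < 0.05.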

Rattus norvegicus [2] = assay: Antidiabetic activity in Zucker diabetic fatty rat assessed as increase in fecal bile acid excretion at 0.05 to 10 mg/kg, po bid for 2 weeks measured for 24 hrs post last dose relative to vehicle-treated control; type: functional, Feces; settings: dose mg/kg 0.05-10
Mus musculus [3] = assay: In vivo inhibition of ASBT in C57BL/6J mouse assessed as increase in fecal bile acid excretion measured for 24 hrs; type: functional; settings: Feces
Rattus norvegicus [4] = assay: Antidiabetic activity in Zucker diabetic fatty rat assessed as increase in plasma insulin level at 0.05 to 10 mg/kg, po bid for 2 weeks measured on day 14 relative to vehicle-treated control; type: functional, organism-based; outline: as §1
[5] = Thermal stability of the compound; type: physicochemical
[6] = molecular target: T1, Ileal sodium/bile acid cotransporter (Mus musculus, UniProt P70172); assay: Inhibition of mouse ASBT expressed in HEK293 cells assessed as inhibition of [3H]-taurocholate uptake after 90 mins by scintillation counting analysis; type: cell-based
T1 sequence (P70172 whole entry): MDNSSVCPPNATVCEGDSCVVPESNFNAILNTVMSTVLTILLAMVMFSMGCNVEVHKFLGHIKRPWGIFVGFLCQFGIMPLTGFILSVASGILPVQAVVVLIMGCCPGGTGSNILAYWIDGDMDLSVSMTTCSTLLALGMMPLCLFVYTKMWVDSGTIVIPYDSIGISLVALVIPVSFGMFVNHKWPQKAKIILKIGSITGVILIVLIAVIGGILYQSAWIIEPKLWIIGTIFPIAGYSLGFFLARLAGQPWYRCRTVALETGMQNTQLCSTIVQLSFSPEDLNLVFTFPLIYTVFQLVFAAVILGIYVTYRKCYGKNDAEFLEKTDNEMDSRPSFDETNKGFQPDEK

Rattus norvegicus [7] = assay: Antidiabetic activity in Zucker diabetic fatty rat assessed as reduction in non-fasted plasma glucose level at 0.05 to 10 mg/kg, po bid for 2 weeks measured on day 14 relative to vehicle-treated control; type: functional; parameters: scale not given: the % may be the effect or the level left; settings: dose mg/kg 0.05-10; outline: as §1
Mus musculus [8] = assay: In vivo inhibition of ASBT in C57BL/6J mouse assessed as increase in fecal bile acid excretion measured for 24 hrs relative to 264W94; type: functional, Feces; parameters: concentration or dose not given beside the values
[9] = molecular target: T2, Ileal sodium/bile acid cotransporter (Rattus norvegicus, UniProt Q62633); assay: Inhibition of rat ASBT expressed in HEK293 cells assessed as inhibition of [3H]-taurocholate uptake after 90 mins by scintillation counting analysis; type: cell-based
T2 sequence (Q62633 whole entry): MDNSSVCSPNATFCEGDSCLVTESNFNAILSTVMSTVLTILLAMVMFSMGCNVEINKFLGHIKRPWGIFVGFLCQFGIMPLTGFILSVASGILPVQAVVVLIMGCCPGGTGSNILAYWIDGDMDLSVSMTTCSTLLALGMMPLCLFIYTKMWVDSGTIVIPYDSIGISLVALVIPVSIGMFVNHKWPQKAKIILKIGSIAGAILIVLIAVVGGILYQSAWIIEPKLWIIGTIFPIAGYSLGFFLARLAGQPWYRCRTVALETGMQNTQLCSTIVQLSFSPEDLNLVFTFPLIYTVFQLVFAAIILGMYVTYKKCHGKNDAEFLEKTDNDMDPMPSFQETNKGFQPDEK

[10] = molecular target: T3, Ileal sodium/bile acid cotransporter (Homo sapiens, UniProt Q12908); assay: Inhibition of human ASBT expressed in HEK293 cells assessed as inhibition of [3H]-taurocholate uptake after 90 mins by scintillation counting analysis; type: cell-based
T3 sequence (Q12908 whole entry): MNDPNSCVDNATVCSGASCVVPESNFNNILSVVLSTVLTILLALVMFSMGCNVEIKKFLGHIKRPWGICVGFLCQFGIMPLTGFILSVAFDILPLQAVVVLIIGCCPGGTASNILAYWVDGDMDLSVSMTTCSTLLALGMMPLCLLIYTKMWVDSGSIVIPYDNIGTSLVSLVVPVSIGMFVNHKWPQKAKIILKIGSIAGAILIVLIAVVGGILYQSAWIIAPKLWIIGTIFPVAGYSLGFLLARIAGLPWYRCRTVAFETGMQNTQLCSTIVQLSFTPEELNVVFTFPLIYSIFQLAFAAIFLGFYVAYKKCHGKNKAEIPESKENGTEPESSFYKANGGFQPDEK

[11] = Half life in Sprague-Dawley rat intestine at 10 mg/kg, po; type: ADME, organism-based; parameters: dose 10 mg/kg, route oral
[12] = Cmax in Sprague-Dawley rat systemic blood at 10 mg/kg, po; type: ADME, organism-based; parameters: dose 10 mg/kg, route oral
Outline: (§2)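 Fed male SD rats given a single oral gavage dose of 10 mg/kg. Maximum parent drug concentration measured in portal vein blood and in systemic blood.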

Rattus norvegicus [13] = assay: Antidiabetic activity in Zucker diabetic fatty rat assessed as increase in total GLP-1 level at 0.05 to 10 mg/kg, po bid for 2 weeks measured on day 14 relative to vehicle-treated control; type: functional, organism-based; outline: as §1
[14] = Cmax in Sprague-Dawley rat portal vein blood at 10 mg/kg, po; type: ADME, organism-based; parameters: dose 10 mg/kg, route oral; outline: as §2
[15] = Aqueous solubility of the compound; type: physicochemical; settings: buffer
[16] = Apparent permeability in MDCK cells expressing MDR1 at 3 uM after 60 mins by LC-MS/MS analysis; type: ADME, cell-based, Canis lupus familiaris; settings: dog
[17] = Drug recovery in Sprague-Dawley rat feces at 10 mg/kg, po; type: ADME, organism-based; parameters: dose 10 mg/kg, route oral; settings: read-out: Drug recovery
Rattus norvegicus [18] = assay: In vivo inhibition of ASBT in portal vein cannulated lean Sprague-Dawley rat assessed as decrease in portal vein bile acid level at 10 mg/kg, po measured after 1 to 2 hrs relative to vehicle-treated control; type: functional, organism-based; parameters: dose 10 mg/kg
Rattus norvegicus [19] = assay: Antidiabetic activity in portal vein cannulated lean Sprague-Dawley rat assessed as increase in portal vein total GLP-1 level at 10 mg/kg, po measured after 3 to 8 hrs; type: functional, organism-based; parameters: dose 10 mg/kg
[20] = Stability of the compound by glutathione trapping assay; type: physicochemical
Rattus norvegicus [21] = assay: Antidiabetic activity in portal vein cannulated lean Sprague-Dawley rat assessed as effect on portal vein GIP level at 10 mg/kg, po measured after 3 to 8 hrs relative to vehicle-treated control; type: functional, organism-based; parameters: dose 10 mg/kg
Rattus norvegicus [22] = assay: Antidiabetic activity in portal vein cannulated lean Sprague-Dawley rat assessed as increase in portal vein PYY level at 10 mg/kg, po measured after 3 to 8 hrs; type: functional, organism-based; parameters: dose 10 mg/kg
[23] = Cmax in beagle dog systemic blood at 10 mg/kg, po; type: ADME, organism-based, Canis lupus familiaris; parameters: dose 10 mg/kg, route oral
Outline: (§3)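 Solution dosed orally to fed SD rats (10 mg/kg), male beagle dogs (10 mg/kg) or cynomolgous monkeys (3 mg/kg). Parent compound measured in systemic circulation; rat lower limit of quantitation 1 ng/mL.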

[24] = Aqueous solubility of the compound at pH 7.4; type: physicochemical; settings: buffer
Rattus norvegicus [25] = assay: Antidiabetic activity in Zucker diabetic fatty rat assessed as reduction in non-fasted plasma glucose level at 0.001 to 10 mg/kg, po bid for 2 weeks measured on day 14 relative to vehicle-treated control; type: functional; parameters: scale not given: the % may be the effect or the level left; settings: dose mg/kg 0.001-10; outline: as §1
Cynomolgus monkey = assay: Cmax in cynomolgous monkey systemic blood at 3 mg/kg, po; type: ADME, organism-based, Macaca fascicularis; parameters: dose 3 mg/kg, route oral; settings: in vivo, BLD = below limit of detection; outline: as §3
Rattus norvegicus [26] = assay: Antidiabetic activity in Zucker diabetic fatty rat assessed as increase in total GLP-1 level at 0.001 to 10 mg/kg, po bid for 2 weeks measured on day 14 relative to vehicle-treated control; type: functional, organism-based; outline: as §1
Rattus norvegicus [27] = assay: Antidiabetic activity in Zucker diabetic fatty rat assessed as reduction in blood HbA1c level at 0.001 to 10 mg/kg, po bid for 2 weeks measured on day 14 relative to vehicle-treated control; type: functional; parameters: scale not given: the % may be the effect or the level left; settings: dose mg/kg 0.001-10; outline: as §1
Rattus norvegicus [28] = assay: Antidiabetic activity in Zucker diabetic fatty rat assessed as increase in plasma insulin level at 0.001 to 10 mg/kg, po bid for 2 weeks measured on day 14 relative to vehicle-treated control; type: functional, organism-based; outline: as §1
Intestine = assay: Metabolic stability in Sprague-Dawley rat intestine assessed as formation of (7R,9R)-7-Butyl-7-ethyl-2-methoxy-5,5-dioxo-9-phenyl-6,7,8,9-tetrahydro-5H-5lambda(6)-thia-8-aza-benzocyclohepten-3-ol at 10 mg/kg, po after 2 to 24 hrs; type: ADME, organism-based; parameters: dose 10 mg/kg, route oral; settings: in vivo

Stability [5] | IC50 [6] | IC50 [9] | IC50 [10] | half-life [11] | Cmax [12] | Cmax [14] | solubility [15] | Papp at 1 h, 3 µM [16] | dose excreted [17] | SMILES | Activity (Rattus norvegicus [1]) | fold change (FC) (Rattus norvegicus [2]) | ED50 (Mus musculus [3]) | Activity (Rattus norvegicus [4]) | Activity (Rattus norvegicus [7]) | Efficacy (Mus musculus [8]) | Activity (Rattus norvegicus [13]) | other results
Unstable | 0.3 nM | 0.2 nM | 4 nM | > 12 h | 1 ng/mL | 27 ng/mL | ≥ 200 µg/mL | 2.7 ×10⁻⁶ cm/s | 92% | CCCC[C@]1(CC)CS(=O)(=O)c2cc(CNCC(=O)O)c(OC)cc2[C@@H](c2ccccc2)N1 | 1.3% | 7 | 0.017 mg/kg | Active | >50% | 98% | Active | –
– | 0.5 nM | 0.9 nM | – | > 12 h | 3 ng/mL | 14 ng/mL | ≥ 200 µg/mL | 0.7 ×10⁻⁶ cm/s | 87% | CCCC[C@]1(CC)CS(=O)(=O)c2cc(CP(=O)(O)O)c(OC)cc2[C@@H](c2ccccc2)N1 | 1.3% | 7 | 0.12 mg/kg | Active | >50% | 92% | Active | inhibition (Rattus norvegicus [18]): Active; Activity (Rattus norvegicus [19]): Active; Stability [20]: Unstable; Activity (Rattus norvegicus [21]): inactive; Activity (Rattus norvegicus [22]): Active
Stable | 2.1 nM | 1.9 nM | 42 nM | > 12 h | – | 4 ng/mL | ≥ 200 µg/mL | 0.7 ×10⁻⁶ cm/s | 98% | CCCC[C@]1(CC)CS(=O)(=O)c2cc(CNC(CC(=O)O)CC(=O)O)c(OC)cc2[C@@H](c2ccccc2)N1 [LINERIXIBAT] | – | 7 | 0.022 mg/kg | – | – | 94% | – | Cmax [23]: 6 ng/mL; solubility [24]: > 7000 µg/mL; Activity (Rattus norvegicus [25]): >50%; Cmax (Cynomolgus monkey): BLD; Activity (Rattus norvegicus [26]): Active; Activity (Rattus norvegicus [27]): 1.3%; Activity (Rattus norvegicus [28]): Active
– | 3 nM | 22 nM | 180 nM | – | 19 ng/mL | 100 ng/mL | – | 10.7 ×10⁻⁶ cm/s | 3% | CCCC[C@]1(CC)CS(=O)(=O)c2cc(OC)c(OC)cc2[C@@H](c2ccccc2)N1 | – | – | 0.13 mg/kg | – | – | 100% | – | Stability (Intestine): Unstable

From ChEMBL document CHEMBL2385035 (J Med Chem, 2013)
